Test results taken from ChEMBL document CHEMBL4190286, “Modulating the Serotonin Receptor Spectrum of Pulicatin Natural Products” (J Nat Prod, 2017).
Activity calls are given as the source filed them. The calls are words filed in the database; no cut-off is given here.

What was measured:
Mus musculus [1] = experiment: Anticonvulsant activity in mouse assessed as protection against maximal electroshock-induced seizure at 100 mg/kg, ip pre-treated 0.25 to 4 hrs before electrical stimulation; type: functional, organism-based
Method in brief: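 Maximal electroshock seizure test in mice, four per condition. Compound was given ip at 10, 30 and 100 mg/kg, and mice were challenged at 0.25, 0.5, 1, 2 and 4 h after treatment. Data are the number protected over the number tested.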

Mus musculus [2] = experiment: Neurotoxicity in mouse assessed as motor impairment at 100 mg/kg, ip after 0.25 to 4 hrs by rotarod test; type: toxicity, organism-based; conditions: in vivo
Method in brief: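 Rotarod, four mice per condition after ip dosing (10, 30 or 100 mg/kg). The rod turns at a fixed 6 rpm, and each mouse is observed for 1 min. Falling off three times within that minute scores as minimal motor impairment. Results are the number impaired over the number tested at 0.25–4 h.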

Mus musculus [3] = experiment: Antinociceptive activity in mouse assessed as increase in pain response latency at 100 mg/kg, ip by hot plate assay; type: functional, organism-based
Method in brief: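 Mice acclimatized for 10 min, then were placed on a hot plate held at 55 °C inside a clear open-top enclosure. Latency to hindpaw lick, hindpaw flick or jump was timed manually to the nearest 0.1 s.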

[4] = molecular target: T1, 5-hydroxytryptamine receptor 2B (Homo sapiens, UniProt P41595); experiment: Ratio of IC50 for antagonist activity at 5-HT2B receptor (unknown origin) by calcium release assay to Ki for displacement of [3H]-LSD from human 5-HT2B receptor expressed in baculovirus infected Sf9 cells; type: functional
Mus musculus [5] = experiment: Anticonvulsant activity in mouse assessed as protection against 32/44 mA current-induced seizure at 10 to 100 mg/kg, ip pre-treated 0.25 to 4 hrs before current challenge by 6 Hz psychomotor seizure test; type: functional, organism-based
Method in brief: (§1)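 Mice received compound intraperitoneally at 10, 30 and 100 mg/kg. At 0.25, 0.5, 1, 2 and 4 h after dosing, four mice per time point were challenged with 32 or 44 mA for 3 s through corneal electrodes to elicit a partial psychomotor seizure. Data are the number of mice protected over the number tested at each time.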

Mus musculus [6] = experiment: Anticonvulsant activity in mouse assessed as protection against 44 mA current-induced seizure at 100 mg/kg, ip pre-treated 2 to 4 hrs before current challenge by 6 Hz psychomotor seizure test; type: functional, organism-based; method in brief: as §1
Mus musculus [7] = experiment: Antinociceptive activity in mouse assessed as tail withdrawal latency at 100 mg/kg, ip by tail flick assay; type: functional, organism-based
[8] = molecular target: T2, 5-hydroxytryptamine receptor 2C (Homo sapiens, UniProt P28335); experiment: Displacement of [3H]-Mesulergine from human 5-HT2C receptor expressed in HEKT cells after 90 mins by microbeta scintillation counting analysis; type: cell-based
T2 sequence (P28335 whole entry): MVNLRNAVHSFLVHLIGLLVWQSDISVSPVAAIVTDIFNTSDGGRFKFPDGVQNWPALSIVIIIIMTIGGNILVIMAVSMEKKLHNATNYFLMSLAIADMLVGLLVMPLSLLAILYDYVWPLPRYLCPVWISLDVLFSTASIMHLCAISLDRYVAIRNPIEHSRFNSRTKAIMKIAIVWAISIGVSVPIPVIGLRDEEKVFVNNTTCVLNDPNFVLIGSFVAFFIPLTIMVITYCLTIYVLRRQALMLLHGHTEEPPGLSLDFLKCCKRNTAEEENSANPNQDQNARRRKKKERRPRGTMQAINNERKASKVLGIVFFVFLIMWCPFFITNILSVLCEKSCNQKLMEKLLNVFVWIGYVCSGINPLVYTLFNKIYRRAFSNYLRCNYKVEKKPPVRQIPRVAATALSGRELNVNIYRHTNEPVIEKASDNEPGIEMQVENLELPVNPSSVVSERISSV

[9] = molecular target: T1, 5-hydroxytryptamine receptor 2B; experiment: Displacement of [3H]-LSD from human 5-HT2B receptor expressed in HEK cells after 90 mins by microbeta scintillation counting analysis; type: cell-based
[10] = molecular target: T1, 5-hydroxytryptamine receptor 2B; experiment: Antagonist activity at 5-HT2B receptor (unknown origin) by calcium release assay; type: functional
[11] = molecular target: T1, 5-hydroxytryptamine receptor 2B; experiment: Agonist activity at 5-HT2B receptor (unknown origin) by calcium release assay; type: functional
[12] = molecular target: T3, 5-hydroxytryptamine receptor 6 (Homo sapiens, UniProt P50406); experiment: Displacement of [3H]-LSD from human 5-HT6 receptor expressed in HEK cells after 90 mins by microbeta scintillation counting analysis; type: cell-based
[13] = molecular target: T4, 5-hydroxytryptamine receptor 7 (Homo sapiens, UniProt P34969); experiment: Displacement of [3H]-LSD from human 5-HT7A receptor expressed in HEK cells after 90 mins by microbeta scintillation counting analysis; type: cell-based
[14] = molecular target: T5, 5-hydroxytryptamine receptor 2A (Homo sapiens, UniProt P28223); experiment: Antagonist activity at 5-HT2A receptor (unknown origin) by calcium release assay; type: functional
[15] = molecular target: T5, 5-hydroxytryptamine receptor 2A; experiment: Displacement of [3H]Ketanserin from 5-HT2A (unknown origin) receptor after 90 mins by microbeta scintillation counting analysis
[16] = molecular target: T6, 5-hydroxytryptamine receptor 1A (Homo sapiens, UniProt P08908); experiment: Antagonist activity at 5-HT1A receptor (unknown origin) by Tango assay; type: functional
T6 sequence (P08908 whole entry): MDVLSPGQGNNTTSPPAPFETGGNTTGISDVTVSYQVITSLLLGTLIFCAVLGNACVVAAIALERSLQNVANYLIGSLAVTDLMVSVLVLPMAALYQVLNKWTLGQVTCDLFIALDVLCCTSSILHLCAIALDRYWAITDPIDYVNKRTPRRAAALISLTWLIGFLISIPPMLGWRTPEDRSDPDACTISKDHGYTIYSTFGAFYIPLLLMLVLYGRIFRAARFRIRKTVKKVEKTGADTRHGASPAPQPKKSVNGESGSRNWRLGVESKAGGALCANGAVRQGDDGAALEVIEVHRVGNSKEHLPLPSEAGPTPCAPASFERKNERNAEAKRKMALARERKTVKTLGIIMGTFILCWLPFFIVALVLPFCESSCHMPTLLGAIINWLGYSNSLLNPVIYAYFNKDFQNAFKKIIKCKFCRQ

[17] = molecular target: T2, 5-hydroxytryptamine receptor 2C; experiment: Antagonist activity at 5-HT2C receptor (unknown origin) by calcium release assay; type: functional
[18] = molecular target: T4, 5-hydroxytryptamine receptor 7; experiment: Antagonist activity at 5-HT7A receptor (unknown origin) by Tango assay
[19] = molecular target: T7, 5-hydroxytryptamine receptor 5A (Homo sapiens, UniProt P47898); experiment: Displacement of [3H]-LSD from human 5-HT5A receptor expressed in Flp-In CHO cells after 90 mins by microbeta scintillation counting analysis; type: cell-based
[20] = molecular target: T8, 5-hydroxytryptamine receptor 3A (Homo sapiens, UniProt P46098); experiment: Displacement of [3H]-GR65630 from human 5-HT3 receptor expressed in HEKT cells after 90 mins by microbeta scintillation counting analysis; type: cell-based
T8 sequence (P46098 whole entry): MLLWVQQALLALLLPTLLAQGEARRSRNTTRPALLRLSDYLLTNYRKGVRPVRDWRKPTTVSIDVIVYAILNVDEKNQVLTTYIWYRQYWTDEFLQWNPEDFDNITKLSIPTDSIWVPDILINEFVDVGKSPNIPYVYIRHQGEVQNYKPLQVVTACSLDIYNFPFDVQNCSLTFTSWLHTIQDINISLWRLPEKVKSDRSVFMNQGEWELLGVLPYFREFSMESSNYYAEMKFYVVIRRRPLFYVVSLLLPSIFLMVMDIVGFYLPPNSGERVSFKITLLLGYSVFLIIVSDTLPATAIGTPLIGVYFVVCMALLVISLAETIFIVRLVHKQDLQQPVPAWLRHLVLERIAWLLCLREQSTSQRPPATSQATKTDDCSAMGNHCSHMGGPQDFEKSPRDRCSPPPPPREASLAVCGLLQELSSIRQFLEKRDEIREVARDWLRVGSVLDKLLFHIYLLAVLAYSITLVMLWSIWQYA

[21] = molecular target: T9, 5-hydroxytryptamine receptor 1D (Homo sapiens, UniProt P28221); experiment: Displacement of [3H]5-CT from human 5-HT1D receptor expressed in HEKT cells after 90 mins by microbeta scintillation counting analysis; type: cell-based
[22] = molecular target: T10, 5-hydroxytryptamine receptor 1E (Homo sapiens, UniProt P28566); experiment: Displacement of [3H]5-HT from human 5-HT1E receptor expressed in HEK cells after 90 mins by microbeta scintillation counting analysis; type: cell-based
[23] = molecular target: T9, 5-hydroxytryptamine receptor 1D; experiment: Antagonist activity at 5-HT1D receptor (unknown origin) by Tango assay; type: functional
Mus musculus [24] = experiment: Anticonvulsant activity in ip dosed CF1 mouse assessed as protection against 44 mA current-induced seizure after 1 hr by 6 Hz psychomotor test; type: functional; method in brief: as §1
[25] = molecular target: T2, 5-hydroxytryptamine receptor 2C; experiment: Binding affinity to 5-HT2C receptor (unknown origin) by radioligand binding assay
[26] = molecular target: T10, 5-hydroxytryptamine receptor 1E; experiment: Binding affinity to 5-HT1E receptor (unknown origin) by radioligand binding assay
[27] = molecular target: T5, 5-hydroxytryptamine receptor 2A; experiment: Binding affinity to 5-HT2A receptor (unknown origin) by radioligand binding assay
[28] = molecular target: T9, 5-hydroxytryptamine receptor 1D; experiment: Binding affinity to 5-HT1D receptor (unknown origin) by radioligand binding assay
[29] = molecular target: T7, 5-hydroxytryptamine receptor 5A; experiment: Binding affinity to 5-HT5A receptor (unknown origin) by radioligand binding assay
[30] = molecular target: T3, 5-hydroxytryptamine receptor 6; experiment: Binding affinity to 5-HT6 receptor (unknown origin) by radioligand binding assay
[31] = molecular target: T8, 5-hydroxytryptamine receptor 3A; experiment: Binding affinity to 5-HT3 receptor (unknown origin) by radioligand binding assay
[32] = molecular target: T11, 5-hydroxytryptamine receptor 1B (Homo sapiens, UniProt P28222); experiment: Displacement of [3H]-LSD from human 5-HT1B receptor expressed in baculovirus infected Sf9 cells
[33] = molecular target: T4, 5-hydroxytryptamine receptor 7; experiment: Binding affinity to 5-HT7A receptor (unknown origin) by radioligand binding assay
[34] = molecular target: T11, 5-hydroxytryptamine receptor 1B; experiment: Agonist activity at 5-HT1B receptor (unknown origin) at 2 uM by Tango assay; type: functional
[35] = molecular target: 5-hydroxytryptamine receptor 4 (Homo sapiens, UniProt Q13639); experiment: Antagonist activity at 5-HT4 receptor (unknown origin) by Tango assay; type: functional
[36] = molecular target: T11, 5-hydroxytryptamine receptor 1B; experiment: Partial agonist activity at 5-HT1B receptor (unknown origin) by Tango assay; type: functional
[37] = molecular target: T11, 5-hydroxytryptamine receptor 1B; experiment: Displacement of [3H]5-CT from human 5-HT1B receptor expressed in HEK cells after 90 mins by microbeta scintillation counting analysis; type: cell-based
[38] = molecular target: T11, 5-hydroxytryptamine receptor 1B; experiment: Antagonist activity at 5-HT1B receptor (unknown origin) by Tango assay; type: functional

T11 sequence (P28222 whole entry): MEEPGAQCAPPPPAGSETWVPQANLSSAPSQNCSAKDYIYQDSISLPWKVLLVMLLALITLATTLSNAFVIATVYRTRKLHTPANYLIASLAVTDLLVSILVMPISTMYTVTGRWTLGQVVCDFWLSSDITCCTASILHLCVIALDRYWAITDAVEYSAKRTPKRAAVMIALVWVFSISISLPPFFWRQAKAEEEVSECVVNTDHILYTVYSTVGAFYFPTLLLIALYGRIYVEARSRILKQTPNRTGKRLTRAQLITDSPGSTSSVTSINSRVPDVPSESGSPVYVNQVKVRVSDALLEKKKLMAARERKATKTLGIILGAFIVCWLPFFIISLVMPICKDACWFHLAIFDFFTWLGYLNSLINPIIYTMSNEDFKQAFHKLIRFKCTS
T4 sequence (P34969 whole entry): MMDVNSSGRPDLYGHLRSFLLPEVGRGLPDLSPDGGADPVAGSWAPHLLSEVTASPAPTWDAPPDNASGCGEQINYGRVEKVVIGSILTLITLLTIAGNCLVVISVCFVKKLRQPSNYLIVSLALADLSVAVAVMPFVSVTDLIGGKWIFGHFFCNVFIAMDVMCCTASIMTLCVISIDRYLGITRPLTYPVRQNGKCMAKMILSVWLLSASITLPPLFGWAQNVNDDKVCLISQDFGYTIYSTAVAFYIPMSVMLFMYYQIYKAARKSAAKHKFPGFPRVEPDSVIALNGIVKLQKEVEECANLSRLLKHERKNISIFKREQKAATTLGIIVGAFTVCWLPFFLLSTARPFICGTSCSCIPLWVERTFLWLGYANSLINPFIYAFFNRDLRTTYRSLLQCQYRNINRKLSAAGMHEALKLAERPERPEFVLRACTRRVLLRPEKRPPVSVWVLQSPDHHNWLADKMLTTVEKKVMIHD
T7 sequence (P47898 whole entry): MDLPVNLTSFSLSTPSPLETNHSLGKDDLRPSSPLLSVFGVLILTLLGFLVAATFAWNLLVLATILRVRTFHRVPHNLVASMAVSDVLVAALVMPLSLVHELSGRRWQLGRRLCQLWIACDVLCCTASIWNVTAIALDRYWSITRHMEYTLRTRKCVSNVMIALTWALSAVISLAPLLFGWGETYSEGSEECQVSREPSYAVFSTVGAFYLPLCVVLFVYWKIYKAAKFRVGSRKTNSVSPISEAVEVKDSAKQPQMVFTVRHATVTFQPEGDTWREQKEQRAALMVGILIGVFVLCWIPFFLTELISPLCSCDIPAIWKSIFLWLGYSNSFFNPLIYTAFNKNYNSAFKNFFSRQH
T1 sequence (P41595 whole entry): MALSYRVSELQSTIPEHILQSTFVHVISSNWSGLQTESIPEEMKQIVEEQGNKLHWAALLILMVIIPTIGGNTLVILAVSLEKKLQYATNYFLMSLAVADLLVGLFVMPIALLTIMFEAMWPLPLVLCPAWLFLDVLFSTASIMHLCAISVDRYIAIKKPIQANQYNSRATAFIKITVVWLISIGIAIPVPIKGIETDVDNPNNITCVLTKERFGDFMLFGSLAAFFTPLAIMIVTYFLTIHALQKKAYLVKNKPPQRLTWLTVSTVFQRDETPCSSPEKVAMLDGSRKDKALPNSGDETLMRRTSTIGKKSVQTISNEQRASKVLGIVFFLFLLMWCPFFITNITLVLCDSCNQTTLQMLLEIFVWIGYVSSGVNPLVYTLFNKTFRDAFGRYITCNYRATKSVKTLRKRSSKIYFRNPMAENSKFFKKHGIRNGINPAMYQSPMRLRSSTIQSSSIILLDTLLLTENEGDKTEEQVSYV
T3 sequence (P50406 whole entry): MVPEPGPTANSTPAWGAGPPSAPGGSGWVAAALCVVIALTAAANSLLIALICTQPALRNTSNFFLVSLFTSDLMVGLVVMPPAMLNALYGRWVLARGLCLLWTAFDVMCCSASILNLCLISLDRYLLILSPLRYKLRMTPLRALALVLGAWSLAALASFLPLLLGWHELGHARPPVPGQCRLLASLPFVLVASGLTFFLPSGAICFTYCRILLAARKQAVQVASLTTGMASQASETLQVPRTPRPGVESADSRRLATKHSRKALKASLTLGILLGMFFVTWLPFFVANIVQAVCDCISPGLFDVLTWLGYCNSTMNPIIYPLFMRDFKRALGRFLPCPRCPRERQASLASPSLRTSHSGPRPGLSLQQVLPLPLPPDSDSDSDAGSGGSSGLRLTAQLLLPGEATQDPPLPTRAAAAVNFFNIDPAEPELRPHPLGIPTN
T10 sequence (P28566 whole entry): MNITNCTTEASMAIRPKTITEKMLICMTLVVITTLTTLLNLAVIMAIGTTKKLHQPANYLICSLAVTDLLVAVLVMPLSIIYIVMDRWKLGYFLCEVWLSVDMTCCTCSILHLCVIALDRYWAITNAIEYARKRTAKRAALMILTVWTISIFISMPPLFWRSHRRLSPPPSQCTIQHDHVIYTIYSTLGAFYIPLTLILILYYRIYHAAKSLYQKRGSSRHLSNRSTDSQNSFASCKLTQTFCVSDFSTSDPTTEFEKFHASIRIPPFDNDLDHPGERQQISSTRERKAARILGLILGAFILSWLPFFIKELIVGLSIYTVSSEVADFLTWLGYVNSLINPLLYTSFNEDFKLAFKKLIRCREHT
T9 sequence (P28221 whole entry): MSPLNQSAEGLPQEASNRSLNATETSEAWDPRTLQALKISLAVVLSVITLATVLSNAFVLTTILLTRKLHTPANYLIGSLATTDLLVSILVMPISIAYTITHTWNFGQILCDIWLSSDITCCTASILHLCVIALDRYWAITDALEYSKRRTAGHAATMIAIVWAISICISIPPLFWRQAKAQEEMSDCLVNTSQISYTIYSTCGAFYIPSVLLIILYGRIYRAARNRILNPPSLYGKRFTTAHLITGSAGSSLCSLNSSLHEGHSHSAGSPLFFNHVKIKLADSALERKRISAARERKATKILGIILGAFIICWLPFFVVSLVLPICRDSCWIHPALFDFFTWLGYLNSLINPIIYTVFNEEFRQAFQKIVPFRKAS
T5 sequence (P28223 whole entry): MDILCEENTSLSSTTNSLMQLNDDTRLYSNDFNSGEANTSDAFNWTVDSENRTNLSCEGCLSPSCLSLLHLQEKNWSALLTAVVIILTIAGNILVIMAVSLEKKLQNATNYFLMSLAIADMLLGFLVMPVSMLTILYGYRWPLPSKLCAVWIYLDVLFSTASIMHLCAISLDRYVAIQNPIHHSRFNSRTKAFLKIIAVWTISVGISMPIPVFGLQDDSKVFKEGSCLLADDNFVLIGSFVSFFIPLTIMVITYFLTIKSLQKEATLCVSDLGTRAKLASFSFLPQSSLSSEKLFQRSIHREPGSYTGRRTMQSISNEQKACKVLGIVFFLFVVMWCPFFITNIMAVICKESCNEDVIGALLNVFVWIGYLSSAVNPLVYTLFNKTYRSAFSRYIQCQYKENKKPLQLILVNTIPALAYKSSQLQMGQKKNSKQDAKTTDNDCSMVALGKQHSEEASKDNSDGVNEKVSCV
Chain of 5-hydroxytryptamine receptor 4 (Q13639 whole entry): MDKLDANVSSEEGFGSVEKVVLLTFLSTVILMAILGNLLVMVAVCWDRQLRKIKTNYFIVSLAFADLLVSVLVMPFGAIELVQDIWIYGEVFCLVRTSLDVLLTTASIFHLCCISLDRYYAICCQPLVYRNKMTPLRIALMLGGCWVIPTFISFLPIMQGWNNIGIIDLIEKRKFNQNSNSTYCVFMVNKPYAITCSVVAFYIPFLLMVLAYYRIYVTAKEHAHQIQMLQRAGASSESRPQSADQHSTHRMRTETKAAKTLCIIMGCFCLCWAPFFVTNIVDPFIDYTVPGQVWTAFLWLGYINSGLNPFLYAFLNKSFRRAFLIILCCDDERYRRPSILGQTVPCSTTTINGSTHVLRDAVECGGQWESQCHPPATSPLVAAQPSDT

Row | Ratio [4] | Activity [11] | SMILES | Ki [8] | Ki [9] | IC50 [10] | Ki [12] | Ki [13] | Ki [15] | IC50 [16] | Ki [19] | Ki [20] | Ki [21] | Ki [22] | IC50 [23] | further results
1 | 50 to 140 | inactive | C[C@@H]1SC(c2ccccc2O)=N[C@H]1CO | 1.6 µM | 0.13 µM | 18 µM |  |  |  |  |  |  |  |  |  | Activity (Mus musculus [1]): inactive; Activity (Mus musculus [2]): Non-Toxic; Activity (Mus musculus [3]): Active; Activity (Mus musculus [5]): Active; Activity (Mus musculus [6]): inactive; Activity (Mus musculus [7]): inactive
2 |  |  | Oc1ccccc1C1=NC(Cc2c[nH]cn2)C(c2ccccc2)S1 (racemic) | 0.77 µM | 0.1 µM | 3.8 µM | 2.2 µM | > 10 µM | 1.1 µM | > 10 µM | 4.7 µM | 0.86 µM | 2.2 µM | 2.4 µM | > 10 µM | IC50 [14]: 13 µM; IC50 [17]: > 10 µM; IC50 [18]: > 10 µM
3 |  |  | CCCC(CCC)C(=O)O [VALPROIC ACID] |  |  |  |  |  |  |  |  |  |  |  |  | ED50 (Mus musculus [24]): 310 mg/kg
4 | 50 to 140 | inactive | C[C@@H]1SC(c2ccccc2O)=N[C@@H]1CO [PULICATIN A] |  |  | 30 µM |  |  |  |  |  |  |  |  |  | Ki [25]: > 10 µM; Ki [26]: > 10 µM; Ki [27]: > 10 µM; Ki [28]: > 10 µM; Ki [29]: > 10 µM; Ki [30]: > 10 µM; Ki [31]: > 10 µM; Ki [32]: > 10 µM; Ki [33]: > 10 µM
5 |  |  | CCCCOc1ccc(C2=N[C@@H](CO)[C@H](C)S2)cc1 (relative stereo) | 3.2 µM | 7.5 µM | > 10 µM | > 10 µM | > 10 µM | 2.2 µM | > 10 µM | > 10 µM | > 10 µM | 9.7 µM | > 10 µM | > 10 µM | inhibition [34]: 100%; IC50 [35]: > 10 µM; EC50 [36]: 0.029 µM; Ki [37]: > 10 µM; IC50 [38]: 2.1 µM
